SKBR3 24h inh: SK-BR-3 proliferation inhibitors, primary screen, cell-based, human, 24 h; 0.47% of 41,000 active; viability, % at 10 µM; SK-BR-3 viability, CellTiter-Glo ATP luminescence; active compounds read low;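 active = viability at or below the median of all test compounds minus 3 SD, in both replicates if run twice, cut at about 45% in these data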
HER2 expr 66K: inhibitors of Her2 protein expression, primary screen, SKBR-3 cells, AlphaScreen, 66K library. Receptor tyrosine-protein kinase erbB-2 (Homo sapiens), P04626. SKBR-3 HER2 protein level, 18-24 h; active compounds read low. HER2 level % of control, % at 10 µM. 0.69% of 65,000 active. AID 645, 2007;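 active = HER2 level under 5% of the carrier-only control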;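 also: lower value means stronger loss of Her2 protein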
HEK293 NFkB inh: inhibitors of PMA/ionomycin-induced NF-kB reporter, primary screen, antigen receptor NF-kB inhibitor project, cell-based, HEK-293 luciferase reporter, luminescence; HEK-293 NF-kB luciferase reporter; inhibition, % at 3 µM; 0.21% of 62,000 active; AID 465, 2006;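 active = inhibition above the mean of all tested compounds plus 3 SD, cut at about 40% in these data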
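System – HEK-293 cells with stable firefly luciferase reporter driven by four HIV NF-kB elements · Doses – one dose, 3 µM · Schedule – 1 h compound pre-incubation, 16 h PMA/ionomycin at 37 °C · Technique – luminescence from luciferase substrate reagent · Measure – percent inhibition normalized per plate to DMSO and reference-inhibitor controls · Replicates – tested once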
Htt clearance: clearance of mutant huntingtin inclusions, primary screen, imaging, HeLa Exon1htt(103Q)mCFP, confocal imaging | aggregate imaging; zero = plate's median compound well | inhibition, % at 1.5 µM | 0.42% of 47,000 active | AID 853, 2007;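 active = inhibition of aggregate fluorescence above about 70%, also judged a hit by eye on the cell image, limit read from the data, passing the limit was not always enough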;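 also: cells exposed to compound for three days before fixation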
Jurkat tox 60K: cytotoxicity toward Jurkat T cells, primary screen, cytotoxicity control, cell-based, Jurkat E6.1, 60K MLSMR library | Jurkat E6.1 viability, ATP luminescence, 48 h | 1.2% of 56,000 active | inhibition, % at 4 µM | AID 463, 2006;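 active = inhibition above the mean inhibition of all tested compounds plus 3 SD, cut at about 28% in these data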
Hits are given with their value; – = inactive; · = not tested or not shown. Most compounds without a hit are left out; they make up all but 1.9% or so of the library.

SMILES	SKBR3 24h inh	HER2 expr 66K	HEK293 NFkB inh	Htt clearance	Jurkat tox 60K
Cc1cc(NC(=O)COC(=O)c2ccc(S(=O)(=O)N3CCCc4ccccc43)cc2)no1	·	–	–	–	64
COC(=O)Nc1ccc(S(=O)(=O)N2CCCCCC2)cc1	–	–	–	·	–
Cc1ccc(S(=O)(=O)N2CCSC2c2ccco2)cc1 (configuration not stated)	·	–	–	·	–
Cc1ccc(C2c3c(-c4ccccc4O)n[nH]c3C(=O)N2Cc2ccncc2)cc1 (configuration not stated)	–	–	–	–	86
Cc1ccc(SCc2cn3c(C)csc3n2)cc1	–	–	–	–	–
Clc1ccc(CCNc2ncnc3nc[nH]c23)cc1	·	–	–	–	35
COc1ccc(NCc2nnc(SCC(=O)c3ccc(OC)cc3)o2)cc1	·	·	·	–	·
CCOC(=O)C1=C(CNCc2ccc(C)cc2)NC(=O)NC1c1ccc(OC)cc1 (configuration not stated)	–	–	–	·	34.6
COc1cccc(C2/C(=C(\O)c3ccc4c(c3)OCCO4)C(=O)C(=O)N2CCCN(C)C)c1OC (configuration not stated)	–	–	·	–	·
O=C(NCc1ccco1)C(c1ccco1)N(Cc1cccs1)C(=O)Cn1nnc2ccccc21 (configuration not stated)	·	·	·	83	·
CCn1c(=S)[nH]c2nc3c(cc2c1=O)CCCC3	·	·	·	71	·
O=C(COc1ccc(F)c(Cl)c1)c1ccc[nH]1	·	–	–	–	–
CCn1c2ccccc2c2cc(NC(=O)CSc3nnc(-c4ccccc4OC)n3N)ccc21	–	–	–	75.7	–
O=C(Cc1cccs1)NCC1CCCO1 (configuration not stated)	34.9	–	–	–	–
COc1ccc(OC)c(NC(=O)Cn2cc(C(=O)c3ccco3)c3ccccc32)c1	–	–	–	76	–
Oc1ccc(CN2CCCCC2)c2cccnc12	·	·	·	–	·
CCOc1cc(C(=O)CSc2nnc(CNc3ccc(Cl)cc3)o2)ccc1NC(=O)CC	–	-22	–	–	–
COc1c(Cl)ccc(Cl)c1C(=O)OCC(=O)O	–	–	–	·	–
Cc1ccc(-c2ccc(/C=N/c3ncn[nH]3)o2)cc1Cl	35	–	·	–	·
Cc1onc(-c2ccccc2)c1C(=O)Nc1ccccc1N1CCOCC1	·	–	–	·	–
O=S(=O)(NCc1ccco1)c1cccc2cccnc12	–	-16	–	·	–
COc1ccc(CC(=O)Nc2cc(C)ccn2)cc1	·	–	–	–	–
CN(C)c1ccc(C2C=C(c3ccc(Cl)cc3OC(F)F)Nc3ncnn32)cc1 (configuration not stated)	–	–	–	·	60
COC(=O)CS(=O)(=O)c1nnc([C@H](Cc2ccccc2)NC(=O)OC(C)(C)C)o1	–	-17	–	–	–
COc1ccc(C2CC(c3ccc(Cl)cc3)Nc3nc(NC(=O)c4ccco4)nn32)cc1 (configuration not stated)	–	–	–	75	–
SMILES	SKBR3 24h inh	HER2 expr 66K	HEK293 NFkB inh	Htt clearance	Jurkat tox 60K
O=C(NCC1CCCCC1)C1CCN(C(=O)NC2CCCCC2)CC1	35	–	–	–	–
CC(C)Cn1c(=O)c(C(=O)Nc2ccncc2)c(O)c2ccccc21	–	-13.2	–	·	–
CC(C)CCn1cnc2c1c(=O)n(C)c(=O)n2C	–	–	–	73	–
Cc1cccc(C)c1NC(=O)C(c1ccccc1)N1CCN(C(=O)c2ccco2)CC1 (configuration not stated)	–	–	–	·	–
O=S1(=O)Nc2c(ccc3cccnc23)-c2ccccc21	–	-8.0	–	·	67
COC(=O)c1ccc(C)c(NS(=O)(=O)c2ccc3c(c2)OCCO3)c1	·	–	–	–	92
O=C(c1ccc(-n2cnnn2)cc1)N1CCOCC1	–	–	·	–	·
COC(CNC(=O)C1CC(=O)N(CCc2ccccc2)C1)OC (configuration not stated)	·	·	·	–	·
Cc1ccc(C2C=C(c3ccccc3OC(F)F)Nc3ncnn32)cc1 (configuration not stated)	–	–	–	·	–
CCOC(=O)c1cc(NC(=O)CSc2nnc(CN3CCOCC3)n2C)ccc1Cl	·	·	·	–	·
NC(=O)C1(N2CCCCC2)CCN(C(=O)c2ccc(-n3cnnn3)cc2)CC1	42.0	–	–	–	–
O=C1c2ccccc2C(O)(Cc2ccccc2)N1c1ccc2c(c1)OCO2 (configuration not stated)	–	–	–	·	–
Cc1cc(C)n(-c2ccc(C(=O)Nc3ccc(S(=O)(=O)NCc4ccco4)cc3)cc2)n1	·	–	–	–	65
O=C(Nc1ccc(N2CCOCC2)cc1)c1ccncc1	·	·	·	–	·
CCCNc1nc2c(c(=O)n(C)c(=O)n2C)n1CCC(C)C	–	–	–	–	33
CCCCCC(C)NC(=O)c1ccoc1C (configuration not stated)	·	·	·	–	·
Cc1cc(N2CCC3(CC2)OCCO3)n2nc(C)c(-c3ccc(Cl)cc3)c2n1	·	-19	–	–	·
Cc1ccc(C(=O)CCNc2ccc(F)c(Cl)c2)o1	–	–	–	·	83
Cc1c(C(=O)OC2CCCC2)[nH]c2c1C(=O)CC(c1ccco1)C2 (configuration not stated)	·	–	–	·	100.5
CCn1ncc(C2=NOC(C(=O)NCc3ccc(Cl)cc3)C2)c1C (configuration not stated)	·	–	–	·	92
CC(C)(C)N1CC(COc2ccccc2)OC1=O (configuration not stated)	–	–	–	–	–
C=CCN(CC=C)S(=O)(=O)c1ccc2nc(NC(=O)C(C)C)sc2c1	–	–	–	–	71.9
Cc1ccc2[nH]c(C)c(CN(C)C3CCN(C)CC3)c(=O)c2c1	26	–	–	·	–
O=C(NCc1ccco1)C(Cc1ccccc1)N1C(=O)c2ccccc2C1=O (configuration not stated)	·	-20	–	·	–
Oc1ccc(CN2CCN(c3ccccc3)CC2)c2cccnc12	·	·	·	–	·
SMILES	SKBR3 24h inh	HER2 expr 66K	HEK293 NFkB inh	Htt clearance	Jurkat tox 60K
Cc1c(C(=O)OCC2CCCO2)[nH]c2c1C(=O)CC(c1ccco1)C2 (configuration not stated)	–	–	–	·	77.7
Cc1c(NC(=O)COc2ncnc3ccccc23)c(=O)n(-c2ccccc2)n1C	–	–	–	–	–
CCC(C)OC(=O)c1[nH]c2c(c1C)C(=O)CC(c1ccc(N(C)C)cc1)C2 (configuration not stated)	·	·	–	·	–
O=C(Nn1c(=O)[nH]c2ccccc2c1=O)c1ccco1	·	·	·	–	·
CC(C)c1nnc(NC(=O)c2c(O)c3cccc4c3n(c2=O)CCC4)s1	–	–	46	–	–
CCn1c(-c2ccc(N(C)C)cc2)nc2ccccc21	–	–	–	–	49.5
O=C(c1ccc(Cl)cc1)N1CCN(c2nc(N3CCCCC3)nc(N3CCCCC3)n2)CC1	–	–	·	·	·
CC1(C)Cc2c(sc3nc(SCC#N)n(C4CCCCC4)c(=O)c23)CO1	–	–	·	·	·
Cc1sc2ncnc(SCC(=O)c3cccs3)c2c1C	–	–	–	·	–
CC(=O)N(C)c1nnc(-c2ccccn2)s1	·	·	·	–	·
CC(C)Cn1c(=O)c(C(=O)Nc2cnccn2)c(O)c2ccccc21	–	–	–	·	–

Screening data (PubChem BioAssay)
